# Measured values: ChEMBL document CHEMBL2417436, “Synthesis and biological effects of novel 2-amino-3-(4-chlorobenzoyl)-4-substituted thiophenes as allosteric enhancers of the A1 adenosine receptor” (Eur J Med Chem, 2013)
# Tests used:
# [1] = target: T1, Adenosine receptor A1 (Homo sapiens) (UniProt P30542); assay: Allosteric enhancement of human adenosine A1 receptor expressed in CHO cells assessed as inhibition of forskolin-induced cAMP production at 10 uM after 10 mins; assay type: functional, cell-based
# T1 sequence (whole entry): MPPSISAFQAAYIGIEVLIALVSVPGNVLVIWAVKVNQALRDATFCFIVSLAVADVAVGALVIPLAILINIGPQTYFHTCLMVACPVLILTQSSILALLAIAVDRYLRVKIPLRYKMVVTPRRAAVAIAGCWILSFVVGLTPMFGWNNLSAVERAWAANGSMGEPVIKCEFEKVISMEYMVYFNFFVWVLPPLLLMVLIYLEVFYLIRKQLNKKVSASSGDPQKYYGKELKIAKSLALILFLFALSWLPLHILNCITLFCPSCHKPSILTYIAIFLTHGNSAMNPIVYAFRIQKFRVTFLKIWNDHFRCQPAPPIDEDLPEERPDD
# Method in brief: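 Whole hA1CHO cells (10⁶/mL) preincubated 10 min at 37 °C in phosphate buffer with adenosine deaminase (1.0 IU/mL) and Ro 20-1724 (0.5 mM). Compound alone at 10 μM for a further 10 min; forskolin 1 μM for 5 min. TCA stop, ether extraction, cAMP by [3H]-cAMP protein-binding competition assay. Expressed as pmol/10⁶ cells; mean ± SEM, three experiments.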
# [2] = target: T2, Adenosine receptor A3 (Homo sapiens) (UniProt P0DMS8); assay: Displacement of [3H]MRE-3008-F20 from human adenosine A3 receptor expressed in CHO cells at 10 uM after 120 mins by scintillation counting
# T2 sequence (whole entry): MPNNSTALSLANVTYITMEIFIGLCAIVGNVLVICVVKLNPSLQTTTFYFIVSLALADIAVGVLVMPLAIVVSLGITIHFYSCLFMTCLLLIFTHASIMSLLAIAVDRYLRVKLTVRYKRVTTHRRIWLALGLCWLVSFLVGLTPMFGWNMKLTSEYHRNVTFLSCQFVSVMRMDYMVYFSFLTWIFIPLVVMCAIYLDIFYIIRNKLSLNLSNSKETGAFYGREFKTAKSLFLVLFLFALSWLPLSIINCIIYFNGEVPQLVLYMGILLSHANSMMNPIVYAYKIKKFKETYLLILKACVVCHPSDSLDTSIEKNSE
# [3] = target: T1, Adenosine receptor A1 (Homo sapiens); assay: Displacement of [3H]DPCPX from human adenosine A1 receptor expressed in CHO cells at 10 uM after 120 mins by scintillation counting
# [4] = target: T1, Adenosine receptor A1 (Homo sapiens); assay: Allosteric enhancement of human adenosine A1 receptor expressed in CHO cells assessed as inhibition of CCPA-induced cAMP production at 100 nM after 10 mins; assay type: functional, cell-based
# Method in brief: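 Intact hA1CHO cells (10⁶/mL) in phosphate buffer with adenosine deaminase 1.0 IU/mL and Ro 20-1724 0.5 mM, preincubated 10 min at 37 °C. Compound 100 nM plus CCPA 1 pM added for 10 min, then forskolin 1 μM for 5 min. Stopped with cold 6% TCA, ether-extracted. cAMP measured by [3H]-cAMP competition with adrenal binding protein (4 °C, 150 min). pmol/10⁶ cells, mean ± SEM of three.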
# [5] = target: T1, Adenosine receptor A1 (Homo sapiens); assay: Allosteric enhancement of human adenosine A1 receptor expressed in CHO cells assessed as increase of CCPA Ki at 10 uM after 90 mins by [3H]DPCPX radioligand binding assay; assay type: cell-based
# Method in brief: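 hA1CHO membranes (50 mM Tris-HCl, pH 7.4, adenosine deaminase-treated). [3H]DPCPX 1 nM competed by CCPA (0.01 nM–1 μM) with or without test compound at 10 μM. Triplicate, 90 min at 25 °C. Nonspecific binding taken with 1 μM DPCPX. Filtration, then scintillation counting. Ki by Cheng–Prusoff. Shift = Ki(CCPA)/Ki(CCPA+enhancer). Mean ± SEM, n=3.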
# [6] = target: Adenosine receptor A2a (Homo sapiens) (UniProt P29274); assay: Displacement of [3H]ZM 241385 from human adenosine A2A receptor expressed in CHO cells at 10 uM after 60 mins by scintillation counting; assay type: cell-based
# Sequence of Adenosine receptor A2a (Homo sapiens) (P29274 whole entry): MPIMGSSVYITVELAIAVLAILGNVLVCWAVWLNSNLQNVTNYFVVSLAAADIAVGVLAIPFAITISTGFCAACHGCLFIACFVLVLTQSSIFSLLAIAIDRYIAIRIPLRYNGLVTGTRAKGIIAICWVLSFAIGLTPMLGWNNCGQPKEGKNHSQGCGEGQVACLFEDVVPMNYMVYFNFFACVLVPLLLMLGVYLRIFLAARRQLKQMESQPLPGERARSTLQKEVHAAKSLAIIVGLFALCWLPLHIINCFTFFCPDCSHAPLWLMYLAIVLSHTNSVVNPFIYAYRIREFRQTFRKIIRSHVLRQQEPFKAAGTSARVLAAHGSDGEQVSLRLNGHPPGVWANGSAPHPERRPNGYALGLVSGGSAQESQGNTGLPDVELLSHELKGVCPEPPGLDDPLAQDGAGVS
# Method in brief: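 hA2ACHO membranes in 50 mM Tris HCl, 10 mM MgCl2, pH 7.4, 4 °C for 60 min. [3H]ZM 241385 given as 1 nM in methods and 2 nM in table footnote. Compound at 10 μM from 100-fold DMSO stock, 1% DMSO final. Nonspecific binding with 1 μM ZM 241385. Filtration and scintillation counting. Percent inhibition of control specific binding, ±SEM, n=3.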
# [7] = target: T1, Adenosine receptor A1 (Homo sapiens); assay: Allosteric enhancement of human adenosine A1 receptor expressed in CHO cells assessed as increase of [3H]CCPA Bmax at 10 uM after 90 mins; assay type: cell-based
# Method in brief: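 Saturation of [3H]CCPA (0.05–20 nM) on hA1CHO membranes in 50 mM Tris-HCl, pH 7.4, with or without compound at final 10 μM. Triplicate, 25 °C, 90 min. Nonspecific binding defined with 1 μM R-PIA. Filter-bound radioactivity counted. KD and Bmax fitted by weighted nonlinear least squares; Bmax shift versus control. Mean ± SEM, n=3.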
SMILES,inhibition [1] [%],inhibition [2] [%],inhibition [3] [%],inhibition [4] [%],fold change (FC) [5],inhibition [6] [%],fold change (FC) [7]
CC(C)c1ccc(OCc2csc(N)c2C(=O)c2ccc(Cl)cc2)cc1,15,9,3,18,1.5,1,1.8
CN(Cc1csc(N)c1C(=O)c1ccc(Cl)cc1)c1ccc(C(F)(F)F)cc1,29,4,3,31,2.8,0,3.2
CCCCN(C)Cc1c(-c2ccccc2)sc(N)c1C(=O)c1ccc(Cl)cc1,5,5,1,12,1.1,1,1.1
Nc1scc(CN2CCC3(CC2)Oc2ccccc2O3)c1C(=O)c1ccc(Cl)cc1,45,5,1,43,4.7,1,5.1
C=CCN(CC=C)Cc1c(Br)sc(N)c1C(=O)c1ccc(Cl)cc1,8,8,6,13,1.2,1,1.2
CCCN(CCC)Cc1csc(N)c1C(=O)c1ccc(Cl)cc1,9,5,4,10,1.1,0,1.2
Cc1ccc2c(c1)OC1(CCN(Cc3csc(N)c3C(=O)c3ccc(Cl)cc3)CC1)O2,48,6,0,45,4.2,3,5.1
CN(Cc1ccccc1)Cc1c(-c2ccccc2)sc(N)c1C(=O)c1ccc(Cl)cc1,4,6,1,11,1.1,3,1.1
C=CCN(CC=C)Cc1c(-c2ccccc2)sc(N)c1C(=O)c1ccc(Cl)cc1,36,5,3,34,3.9,1,4.2
CN(C)Cc1c(-c2ccccc2)sc(N)c1C(=O)c1ccc(Cl)cc1,6,2,1,10,1,1,1.1
CC(C)(C)c1ccc2c(c1)OC1(CCN(Cc3csc(N)c3C(=O)c3ccc(Cl)cc3)CC1)O2,51,12,1,55,6,0,6.3
Nc1scc(COc2ccc(F)cc2)c1C(=O)c1ccc(Cl)cc1,10,8,1,15,1.2,1,1.2
Nc1scc(CN2CCN3c4ccccc4CC3C2)c1C(=O)c1ccc(Cl)cc1 (stereo unspecified),71,5,0,72,7.6,3,8.1
Nc1scc(CN2CCn3c(cc4cc(F)ccc43)C2)c1C(=O)c1ccc(Cl)cc1,69,5,0,65,7.2,2,8.2
Cn1c2c(c3cc(Cl)ccc31)CN(Cc1csc(N)c1C(=O)c1ccc(Cl)cc1)CC2,24,1,1,28,2.6,0,2.8
CN(Cc1csc(N)c1C(=O)c1ccc(Cl)cc1)c1ccc(F)cc1,28,4,3,26,3.4,2,3.2
Nc1scc(CN2CCc3[nH]c4ccc(Cl)cc4c3C2)c1C(=O)c1ccc(Cl)cc1,8,1,2,13,1.1,1,1.2
CN(Cc1ccccc1)Cc1csc(N)c1C(=O)c1ccc(Cl)cc1,42,7,1,40,4,1,4.4
